The data set can be described thus: Toxicity liver stage against HepG2, at 10uM. Conditions: human, HepG2-A16-CD81EGFP cells; read-out: INHIBITION
Details: test concentration 10 uM, cell line HepG2-A16-CD81EGFP. Format: cell-based. A digest of the protocol:
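Uninfected HepG2-A16-CD81EGFP cells, 3 × 10^3 per well, 1536-well, plated on prespotted compound at 10 μM final, parasite-free screening media added to match infected plates; puromycin 10 μM positive, DMSO 0.5% negative; run in parallel with 48 h PbLuc assay at 37 °C, 5% CO2; viability by CellTiter-Glo luminescence, normalized to controls.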
In the case of `CC(C)CS(=O)(=O)N1C[C@@H]2C[C@H](C(=O)N3CCCC3)[C@H](C1)O2`, the cytotoxicity at 10 µM turned out to be 17%.
In the case of `CCn1c(C)cc(C(=O)N2CCCC(C(=O)c3nccn3C)C2)c1C` (configuration not stated) it was 6.27%.
For `CC(C)OC(=O)CNC(=O)Nc1ccc(-c2nc(C(C)C)no2)cc1`, the cytotoxicity at 10 µM was -5.81%.
With `O=C(NCC1CC1)C1CCC2(CCN(C(=O)c3cccs3)CC2)O1` (configuration not stated) the figure was -0.979%; with `Cc1cc(Br)oc1C(=O)N1CCCN(CC(N)=O)CC1`, 0.71%; with `Cc1cc(C[C@@H]2COC[C@H]2NCc2ccc(C)c(C)c2)on1`, 8.1%.
In the case of `CCC(C)CNc1ccc2oc(COC)nc2c1` (configuration not stated) it was -22.4%; in that of `COC1CCN(C(=O)c2c(Cl)c3ccccc3n2C)CC1`, 4.39%; in that of `CS(=O)(=O)N1CCC(n2nnn(-c3ccccc3)c2=O)CC1`, 2.58%.
With `COc1cccc(CCCNC(=O)N2CCC(O)(C(F)(F)F)C2)c1` (configuration not stated) the figure was -4.25%.
With `O=C(NCC1CCS(=O)(=O)C1)c1cccc(CN2CCCC2)c1` (configuration not stated), the cytotoxicity at 10 µM was -0.986%.
With `CCc1nc(CN2CCCC(NCc3ncc(C(C)(C)C)o3)C2)no1` (configuration not stated) the figure was 1.97%; with `CCOc1ccc2ccccc2c1CNCC1CCS(=O)(=O)C1` (configuration not stated), -3.4%; with `Cc1cc(C)c2[nH]c(=O)c(CN3CCCC4(C3)CN(C)C(=O)O4)cc2c1` (configuration not stated), -14.3%.
Take `COc1ccc(C2CCCN2C(=O)c2cc(C(C)C)on2)cc1` (configuration not stated): the cytotoxicity at 10 µM came to 0.462%.
For the molecule `CN(C)CCNC(=O)[C@H]1C[C@H]2CN(C(=O)NCc3ccccc3)C[C@@H]1O2`, the cytotoxicity at 10 µM was 1.96%.
With `O=C(CN1CCCc2c(F)cc(Br)cc21)N1CCN(C(=O)C2CC2)CC1` the figure was -5.06%; with `CC(=O)N1CCO[C@@H]2CN(C(=O)c3ccccc3)CC[C@@H]2C1`, 5.29%.
In the case of `CCc1ccsc1C(=O)N1CCN(C(=O)c2ccc(C)o2)CC1` it was 6.98%; in that of `Cc1cccc(C(=O)N2CCc3ncnc(C4CCOC4)c3CC2)n1` (configuration not stated), -69.8%.
Regarding `CCCc1n[nH]c(C2CN(CC(=O)N(C)Cc3ccco3)CCO2)n1` (configuration not stated), the cytotoxicity at 10 µM is -4.84%.
In the case of `CCN1CCN(C(C)CNC(=O)Nc2cnn(CC)c2)CC1` (configuration not stated) it was -12.9%.
With `CC(C)CN1CCC(C(=O)NCCNC(=O)c2ccoc2)CC1` the figure was 0.335%; with `c1cnc(C2CCCN2c2cnccn2)cn1` (configuration not stated), -22.6%; with `c1ccc(NCc2cnc3n2CCN(C2CCOC2)CC3)nc1` (configuration not stated), -70.5%.
Regarding `O=c1cc(Cn2ccnc2)nc2n1CCCN(Cc1ccc(F)cc1)C2`, the cytotoxicity at 10 µM was determined as 7.17%.
Turning to `COC(=O)N1CCC(NC(=O)c2cc(S(N)(=O)=O)ccc2C)CC1`, the cytotoxicity at 10 µM is -1.22%.
Regarding `Cn1ccc(C(=O)NCC2(O)CCN(c3cnccn3)C2)n1` (configuration not stated), the cytotoxicity at 10 µM turned out to be 3.45%.
For the molecule `CNC(=O)C(C)CN(C)C(=O)Nc1cc(-n2cccc2)ccc1F` (configuration not stated), the cytotoxicity at 10 µM was -5.28%.
Consider `CC(C)(C)CC(=O)NCC1CCCS1` (configuration not stated), for which the cytotoxicity at 10 µM was 11.2%.
In the case of `Cn1cnc2c1CCN(Cc1nc(-c3ccsc3)no1)C2`, the cytotoxicity at 10 µM was -3.29%.
In the case of `O=C([C@H]1CCCO1)N1CC[C@H](O)[C@@H]1Cc1cccnc1` it was -105%.
As for `CC(C)n1cc(C(=O)NCC(CO)Cc2cccs2)cn1` (configuration not stated), the cytotoxicity at 10 µM worked out at 7.64%.
With `Cc1nc([C@@H]2C[C@@H]3CCN(Cc4cnn(C)c4)C[C@H]3O2)sc1C`, the cytotoxicity at 10 µM is -3.49%.
For the molecule `Cc1oc(-c2ccccc2)nc1C(=O)NC1=NCCS1`, the cytotoxicity at 10 µM turned out to be 1.85%.
With `O=S1(=O)C[C@@H]2[C@H](C1)N(Cc1cc(F)cc(F)c1)CCN2CCO` the figure was -2.61%; with `COc1ccc(Cl)cc1CS(=O)(=O)CC(=O)N(C)Cc1ccccc1F`, 2.53%.
On to `O=C(NC[C@H]1OC[C@@H](NC2COC2)[C@@H]1O)Nc1ccccc1`, for which the cytotoxicity at 10 µM stood at 4.43%.
For the molecule `CCn1nc(C)c2nnn(CC(=O)Nc3ccc(C)cc3)c(=O)c21`, the cytotoxicity at 10 µM is 8.49%.
As to `Cc1cnn(CC2CCCN2CC(=O)N(C)CCC#N)c1` (configuration not stated), the cytotoxicity at 10 µM was determined as 7%.
With `COc1ccc(OC)c(Nc2nc3c(C)nn(C)c3c(=O)n2C)c1` the figure was -2.73%; with `CCC(CO)NC(=O)Nc1cc(F)ccc1Br` (configuration not stated), 11.9%.
As for `CCNC(=O)NCCc1csc(N2CCCC2)n1`, the cytotoxicity at 10 µM was -4.63%.
`Cc1[nH]nc(CCC(=O)N2CCc3c(nc[nH]c3=O)C2)c1C`: the cytotoxicity at 10 µM amounted to 3.63%.
With `c1c(CN2CCCC2)nc2n1CCNC2` the figure was 9.94%; with `Cc1ccc(S(=O)(=O)NCC(C)C#N)cc1Br` (configuration not stated), 0.727%; with `CC(=O)NCCNC(=O)N(C)Cc1ccc2c(c1)OCCO2`, -1.59%.
In the case of `Cn1cnc2c1CCN(CC(=O)N(Cc1ccsc1)C1CC1)C2` it was -0.157%; in that of `CCC[C@@H]1CN(C(=O)Cc2sc(C)nc2C)C[C@H]1C(=O)O`, -125%.
Take `Cc1cc(C)n(-c2ccc(C(=O)NCC(CO)Cc3ccco3)cc2)n1` (configuration not stated): the cytotoxicity at 10 µM was 3.62%.
As for `COCCOCc1cccc(NC(=O)N2CCCC2c2ccncc2)c1` (configuration not stated), the cytotoxicity at 10 µM was 6.79%.
As for `COc1ccc(C(=O)N2CCCC2c2ccco2)cc1OC` (configuration not stated), the cytotoxicity at 10 µM came out at 1.03%.
With `NC(=O)CN(Cc1ccc(Br)cc1)C(=O)c1ccccn1` the figure was 6.85%; with `O=C(c1ccc2[nH]cnc2c1)N1CCC(Oc2cccnc2)CC1`, -12.8%.
With `O=C(c1cccc2ncccc12)N1CCCN(c2cccnn2)CC1` the figure was -2.08%; with `Cc1cnc(N2CCN(C)CC2)nc1-c1ccnn1C`, 6.3%.
In the case of `Cn1cc(N2CC3(CCN(CC4CCC4)CC3)OCC2=O)cn1` it was -0.269%; in that of `O=C(NCc1ncc[nH]1)c1c(F)cccc1I`, -6.78%.
Consider `CC(=O)N1CCCC1c1nccnc1NCc1cccnc1` (configuration not stated), for which the cytotoxicity at 10 µM was -6.72%.
In the case of `O=C1N(c2ccccc2)C[C@H]2CN(C3CCC3)CCN12`, the cytotoxicity at 10 µM was found to be 6.09%.
In the case of `CC(C)N(CC(N)=O)CC(=O)N(C1=CCCCC1)C1CC1` it was -0.429%; in that of `Cn1ccc(C(=O)NCc2cccc(CN3CCCC3)c2)cc1=O`, -3.07%; in that of `CCC(C)N(Cc1ccsc1)C(=O)c1ccc(CO)cc1` (configuration not stated), 4.26%.
Turning to `N#Cc1cc2c(=O)n(CC(O)c3cccc(O)c3)ccc2[nH]c1=O` (configuration not stated), the cytotoxicity at 10 µM was determined as 2.86%.
For the molecule `CNCc1n[nH]c(=O)n1-c1cccc(Cl)c1Cl`, the cytotoxicity at 10 µM came to 0.396%.
In the case of `c1cc(CN2CCCCC2)cc(NCc2cc[nH]n2)c1` it was -6.05%; in that of `COCCN1CCc2ncnc(N(C)C)c2CC1`, -0.025%; in that of `N#Cc1cccc(OCCN2CCOC(Cn3cccn3)C2)c1` (configuration not stated), -1.3%.
With `CC(=O)N1CCC(c2n[nH]c3nccnc23)CC1` the figure was -8.69%; with `CC(C)(C)N1CC(C(=O)N2CCN(CCn3cncn3)CC2)CC1=O` (configuration not stated), -5.14%.
As to `CC(=O)N1CCCN(C(=O)c2ccc(Cn3ccccc3=O)o2)CC1`, the cytotoxicity at 10 µM is -1.4%.
In the case of `CC(C)C(=O)N1CCN(S(C)(=O)=O)CC2(CC(=O)N(C)C2)C1` (configuration not stated) it was 8.91%; in that of `Cc1nc(C2CCNCC2)cc(N(C)Cc2cc3cc(F)ccc3[nH]2)n1`, -10.7%; in that of `Cc1noc([C@@H]2C[C@H]3CN(Cc4scnc4C)C[C@H]3O2)n1`, -136%.
In the case of `COCCN1CCc2ncnc(NC3CC3)c2CC1` it was 5.62%; in that of `CN(C)C(=O)N1CCN(C(=O)c2ccn3ccnc3c2)CC1`, -5.02%.
On to `CC(C)c1ccc(OCCC(=O)N(C)CC(N)=O)cc1`, for which the cytotoxicity at 10 µM was 6.77%.
`COc1ncccc1CNC(=O)NC1CCOc2ccccc21` (configuration not stated): the cytotoxicity at 10 µM is -7%.
With `CCc1nnsc1C(=O)N(C)Cc1nnc2n1CCC2` the figure was -0.862%; with `CC(C)Nc1nc(-c2ccccc2)nc2c1CCN(C(=O)C1CC1)CC2`, -108%; with `CS(=O)(=O)CCS(=O)(=O)Cc1cc(Cl)c2c(c1)OCCCO2`, -0.0261%.
In the case of `CCCc1n[nH]c(C2CN(CCNC3CCCCC3)CCO2)n1` (configuration not stated) it was 2.75%; in that of `CC(C)C(=O)N1CCN(Cc2csc(-c3ncccn3)n2)CC1`, -5.1%; in that of `COc1ccc(Cl)cc1CN(CC(N)=O)C(C)C`, 1.49%.
In the case of `CSCCCN1CCC[C@]2(C(=O)O)CN(c3cnccn3)CC[C@@H]12` it was 8.26%; in that of `CC(C)(O)CN1CCN(C(=O)COC2CCCC2)CC1`, 1.46%.
`Cc1ccc(-c2nnc([C@H]3CCN(C4CCC4)C3)o2)cc1`: the cytotoxicity at 10 µM was determined as 8.81%.
Turning to `Cc1cc(CNc2ccc(CC(=O)N(C)c3ccccc3)cc2)no1`, the cytotoxicity at 10 µM was -13.9%.
With `CN(CCc1cn[nH]c1)Cc1nc(Cc2cccc(F)c2)no1` the figure was -1.53%; with `CCc1[nH]c2c(CNc3nccc(N)n3)cc(F)cc2c1C`, -8.36%.
`O=C(NCc1cccs1)NCC(O)(c1cccs1)C1CC1` (configuration not stated): the cytotoxicity at 10 µM worked out at 1.66%.
Take `CCOc1ncccc1CNC(=O)NC(C)Cn1cccn1` (configuration not stated): the cytotoxicity at 10 µM was -15.7%.
On to `O=C(NCc1cccnc1)c1cn(CCc2ccccc2)nn1`, for which the cytotoxicity at 10 µM worked out at 4.39%.
With `COCc1ncn(Cc2nc(-c3ccc(OC)cc3F)oc2C)n1` the figure was -92.7%; with `CN(C)Cc1nnc(C2CCCN(c3cc(C(F)(F)F)ccn3)C2)n1C` (configuration not stated), -11.9%.
In the case of `COCCCNC(=O)c1cc(C(C)C)nc(N2CCCCCC2)n1` it was 9.15%; in that of `COCc1nc(C(=O)N2CCCC2c2cc(C)no2)cs1` (configuration not stated), -12.9%.

(Values after ChEMBL document CHEMBL4513216, “Probing the Open Global Health Chemical Diversity Library for Multistage-Active Starting Points for Next-Generation Antimalarials” (ACS Infect Dis, 2020).)
